Bioassay records from PubChem.
STAT1 activator – STAT1 signaling activators, primary screen, cell-based, HTS, luciferase reporter; NIH 3T3 STAT1-luciferase reporter, IFN-gamma, luminescence; 100% = IFN-gamma alone, no compound; activation (% of control), % at 5.5 µM; 2.6% of 200,000 active; AID 932, 2007;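 active = activation above the screen-wide mean activation plus 3 SD, cut at about 130% in these data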;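 note: raw ratio to IFN-gamma control signal so 100% means no change and 0% no light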
STAT3 activator – IL-6 driven STAT3 reporter potentiators, primary screen, U3A cells, luciferase, luminescence, MLSCN library; IL-6 STAT3-luciferase reporter; 100% = signal with IL-6 EC80 alone; activation (% of control), % at 5.6 µM; 0.91% of 190,000 active;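 active = activation above the screen-wide mean of compound activation plus 3 SD, cut at about 130% in these data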;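 note: 0% = background luminescence of wells with medium and substrate only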
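Material: STAT3-luciferase reporter U3A cells; Probe or stimulus: IL-6 (33 ng/mL); Incubation: compound pre-incubation 1 h before IL-6, then 6 h stimulation at 37 °C; Technique: luminescence from STAT3-driven luciferase reporter; Evaluation: % activation versus median of IL-6-stimulated wells; Controls: IL-6-only high control.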
STAT1 inh – STAT1 signaling inhibitors, primary screen, cell-based, HTS, luciferase reporter | NIH 3T3 STAT1-luciferase reporter, IFN-gamma, luminescence | inhibition, % at 5.5 µM | 0.35% of 200,000 active | AID 920, 2007;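 active = inhibition above a set limit, the mean inhibition across all tested compounds plus 3 SD, cut at about 34% in these data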;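 note: 0% = IFN-gamma with DMSO and 100% = IFN-gamma with 300 µM nifuroxazide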
NF-kB neuron act – activators of NF-kB expression in neurons, primary screen, cell-based, HTS | human neuronal cells, NF-kB reporter expression; stronger effect = higher value | fold change at 12.5 µM | 1.6% of 190,000 active | AID 1239, 2008; in the data active = fold change above about 3.3
APP 5'UTR act – activators of APP 5'UTR luciferase reporter, primary screen, SH-SY5Y cells | SH-SY5Y APP 5'UTR luciferase reporter, luminescence; zero percent = DMSO vehicle wells | activation, % at 2 µM | 1% of 190,000 active;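 active = activation above a set limit, based on mean plus 3 SD of controls, cut at about 140% in these data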
STAT3 blocker – IL-6 driven STAT3 reporter inhibitors, primary screen, U3A cells, luciferase, luminescence, MLSCN library | 0.89% of 190,000 active | AID 862, 2007 | IL-6 STAT3-luciferase reporter; host cell line lacks STAT1 | inhibition, % at 5.5 µM;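 active = inhibition above the mean inhibition across all screened compounds plus 3 SD, cut at about 44% in these data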;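 note: 0% = DMSO only wells and 100% = 100 µM nifuroxazide control wells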
STAT1 act conf – STAT1 signaling activators, confirmation, cell-based, HTS, luciferase reporter | activation (% of control), % at 5.7 µM | NIH 3T3 STAT1-luciferase reporter, IFN-gamma potentiation, luminescence; 100% = IFN-gamma EC80 alone, no compound | shares compounds with STAT1 activator | AID 1262, 2008 | 97% of 1,200 active;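 active = activation above a set limit carried over from the earlier primary STAT1 screen, cut at about 140% in these data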;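 note: simple ratio to median IFN-gamma plus DMSO wells so 0% means no light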
NFkB act – NF-kB reporter activators, TNF-alpha stimulated, counter-screen for STAT1 activator project, cell-based, HEK293T, luciferase luminescence; shares compounds with STAT1 activator; 100% = TNF-alpha with vehicle only; activation (% of control), % at 5.7 µM; 43% of 1,200 active; AID 1306, 2008;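 active = activation above the mean of solvent-only control wells plus 3 SD, set per campaign, cut at about 130% in these data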;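 note: TNF-alpha given at a submaximal dose yielding about 80% of full reporter signal; values are well signal over median control so 100% means no change and 0% no light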
STAT3 act 2 – STAT3 reporter activation by STAT1 hits, confirmation, counter-screen for STAT1 activator project, U3A cells, luciferase, luminescence; shares compounds with STAT1 activator; IL-6; cells lack STAT1; 100 = IL-6 alone, no compound effect; activation (% of control), % at 5.7 µM; 46% of 1,200 active; AID 1316, 2008;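 active = activation above the solvent-only control well mean plus 3 SD, set per plate batch, cut at about 110% in these data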;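 note: 0% = no luminescence and 100% = median IL-6 plus DMSO wells; higher means more STAT3 reporter activation so hits are non-selective activators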
* hit, by the source's call; nt = not tested or not shown. Compounds with a hit are over-represented: about 4.9% of the library has one in this group of screens.

SMILES	STAT1 activator	STAT3 activator	STAT1 inh	NF-kB neuron act	APP 5'UTR act	STAT3 blocker	STAT1 act conf	NFkB act	STAT3 act 2
O=C(/C=C/Nc1cccc(F)c1)c1ccco1	154.2*	105.8	-51.1	3.86*	101.7	-5.8	192.2*	124.5	115.7*
N#Cc1cc([N+](=O)[O-])ccc1NCCN1CCOCC1	93.4	98.8	5.7	0.95	-0.7	6.7	nt	nt	nt
CCOc1ccc(NC(=O)c2cccc(OC(=S)N3CCC(C)CC3)c2)cc1	95.5	102.4	5.1	1.04	-2.8	-1.6	nt	nt	nt
CN=c1scc(C)n1/N=C/c1ccc(O)c(O)c1O	89.7	80.6	9.2	0.98	0.0	23.3	nt	nt	nt
Cc1cc(C(=O)Nc2sc3c(c2C#N)CCCCC3)cs1	176.5*	92.7	-76.2	4.24*	158.8*	11.8	254.5*	145.6*	111.1*
O=C(N/N=C/c1cccnc1)C(O)(c1ccccc1)c1ccccc1	97.2	100.7	3.1	1.22	-8.2	4.0	nt	nt	nt
c1ccc(-n2ncc3c(NCCCN4CCOCC4)ncnc32)cc1	122.2	109.2	-24.3	1.97	51.3	-1.6	nt	nt	nt
Nc1nc(N2CCN(C(=O)c3ccco3)CC2)nc2ccc(Br)cc12	179.5*	99.6	-87.7	1.39	218.7*	1.8	195.1*	140.8*	118.3*
CN(C)c1oc(-c2cccs2)nc1C#N	102.1	88.0	-2.3	1.26	13.4	16.2	nt	nt	nt
Cc1cccc(-c2nsc(SCC(=O)NCC3CCCO3)n2)c1 (stereo not drawn)	103.7	109.3	-2.2	1.4	-10.2	-5.7	nt	nt	nt
O=S(=O)(c1ccc2c(c1)OCCO2)N1CCC(c2nc3ccccc3[nH]2)CC1	99.5	90.2	0.6	0.94	10.0	17.8	nt	nt	nt
O=C(O)c1ccc(-c2nc(-c3ccc(Cl)cc3)cs2)cc1	180.6*	100.0	-85.8	6.3*	241.4*	4.7	240.7*	135.4*	134.9*
COc1ccc(-n2ncc3c(NCc4ccc5c(c4)OCO5)ncnc32)cc1	114.9	107.5	-14.4	1.1	39.7	-4.5	nt	nt	nt
N#C/C(=C\c1ccc(N2CCOCC2)o1)c1ccccc1	160.7*	130.2	-68.0	1.9	27.6	-32.1	234.8*	149.9*	126.5*
CC(C)(C)NC(=O)C(=O)N/N=C/c1ccc(Br)cc1	116.0	106.3	-17.9	1.45	12.8	0.4	nt	nt	nt
Fc1ccc(OCc2nc(-c3ccc(Br)o3)no2)c(F)c1	104.8	106.9	-5.3	1.65	1.4	-3.6	nt	nt	nt
O=C(O)c1ccc(-c2nc(-c3ccccc3)cs2)cc1	156.9*	113.7	-60.6	2.32	89.1	-10.6	178.6*	125.8	128.5*
O=C(CCS(=O)(=O)c1ccccc1)NC12CC3CC(CC(C3)C1)C2	151.3*	112.9	-58.2	2.76	-3.2	-15.6	183.8*	133.4*	127.8*
Cc1cc(/C=C(\C#N)C(=O)NCc2cccs2)c(C)n1-c1ccccc1F	151.1*	107.6	-55.8	1.18	114.6	-4.6	169.0*	130.3	121.4*
COc1ccc(Cn2c(C3CC3)nc3ccc(NC(=O)c4ccco4)cc3c2=O)cc1	151.5*	98.9	-56.4	1.34	102.1	8.6	183.0*	133.1	140.1*
Cc1ccc(S(=O)(=O)NNC2CC(=O)N(c3ccc(Br)cc3)C2=O)cc1 (stereo not drawn)	98.4	102.9	1.6	1.11	6.8	-1.7	nt	nt	nt
COc1cccc(-c2nn(C)c3sc(C(=O)NCc4ccco4)cc23)c1	94.3	92.2	7.4	0.4	-10.3	13.7	nt	nt	nt
COc1ccc(C(=O)Nc2ccc(SC(F)F)cc2)cc1	164.1*	94.1	-72.1	3.13	164.3*	4.7	182.0*	141.3*	88.7
O=C(Nc1ccc(N2CCOCC2)c(Cl)c1)c1cccc(F)c1	185.4*	104.4	-84.1	5.53*	109.2	-1.4	193.4*	134.9*	117.7*
Cc1ccc(CN(Cc2ccco2)S(=O)(=O)c2ccc(S(=O)(=O)NCC3CCCO3)cc2)cc1 (stereo not drawn)	101.9	98.8	-2.1	0.79	-1.6	4.9	nt	nt	nt
SMILES	STAT1 activator	STAT3 activator	STAT1 inh	NF-kB neuron act	APP 5'UTR act	STAT3 blocker	STAT1 act conf	NFkB act	STAT3 act 2
N#Cc1ccsc1NC(=O)COC(=O)c1ccc(NC(N)=O)cc1	165.7*	121.3	-73.4	1.13	128.1	-16.1	198.9*	137.4*	141.0*
Cc1ccsc1C(=O)N/N=C/c1ccc2c(c1)OCO2	161.1*	70.5	-68.3	6.15*	158.1*	37.2	225.8*	105.8	92.4
CC(C)Cn1c(N)c(C(=O)COC(=O)c2ccc(Cl)cc2)c(=O)n(C)c1=O	85.2	75.3	16.5	0.75	-13.2	30.7	nt	nt	nt
CN(CC1CCCO1)S(=O)(=O)c1ccc(C(=O)NCc2ccccc2)cc1 (stereo not drawn)	95.8	99.7	2.5	1.1	-7.1	6.6	nt	nt	nt
COc1ccc(-c2noc(=O)n2CC(=O)N2CCC(Cc3ccccc3)CC2)cc1	93.6	101.6	5.1	0.93	15.0	0.4	nt	nt	nt
CN(C)c1ccc(C(=O)/C=C/c2ccco2)cc1	168.4*	74.0	-75.8	5.56*	203.5*	32.1	177.9*	120.1	122.3*
Cc1c(C(=O)Nc2ccc(Cl)cc2)c2ccccn2c1CCc1ccncc1	88.6	110.3	12.5	1.21	-1.4	-12.5	nt	nt	nt
C/C(=C\c1ccccc1)C(=O)Nc1nccs1	153.7*	98.3	-58.1	2.56	98.6	6.1	162.7*	123.4	94.8
Cc1cccc(Nc2nc(-c3cccs3)cs2)n1	178.9*	121.4	-76.0	11.3*	208.2*	-21.5	260.9*	147.4*	143.6*
Cc1ccc(/C=N/N=C/c2ccc(C)s2)s1	177.1*	85.5	-87.2	10.5*	177.9*	20.3	238.4*	119.6	99.0
O=C(Nc1nc2ccccc2[nH]1)C1CCC1	127.0	109.4	-33.5	0.95	37.6	-6.4	nt	nt	nt
NC(=O)C1CCN(c2nc(-c3ccccc3)nc3ccccc23)CC1	92.5	100.4	8.1	0.71	-6.9	3.7	nt	nt	nt
CN(C)c1ccc(C(=O)OCC(=O)c2cccs2)cc1	172.0*	70.1	-79.4	5.21*	102.7	37.2	214.7*	122.5	104.1
